Converted amounts (≈) assume the structure as drawn. Numbered stars: 1 amine (or outer) side, 2 acyl side, 3 side chain; on linkers, the order of the positions; unused ones are H or OH. Peptide text beside a SMILES is read from it. * marks the point of attachment. Piperazinyl(4-(2,3-Cl2Ph)) = Clc1cccc(N2CCN(*)CC2)c1Cl; Thiocarbamoyl(N-4-ClPh) = S=C(Nc1ccc(Cl)cc1)*; Thiocarbamoyl(4-MeOPh) = COc1ccc(NC(=S)*)cc1; Thiocarbamoyl(N-2-FPh) = Fc1ccccc1NC(=S)*; NH(4-Cl-phenyl) = Clc1ccc(N*)cc1; X1 = Fc1ccc2c(C3CCN(*)CC3)noc2c1; NH(2-F-phenyl) = Fc1ccccc1N*; CO = O=C([*:1])[*:2]; OcHex = C1CCC(O*)CC1
Assays:
Format in all cases: functional
Escherichia coli [1] = test: Antibacterial activity against Escherichia coli at 30 ug/ml after 24 hrs by agar well diffusion method; conditions: read-out: DIZ
How it was run: (§1)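 Agar well diffusion. Inocula were grown in nutrient broth at 37 °C for 24 h, then subcultured in nutrient broth at room temperature. Compounds were made as a 1 mg/mL DMSO stock and diluted to 30 µg/mL final. Nutrient agar plates were spread-inoculated and 6 mm wells each got 0.1 mL. Controls were amoxicillin (reference) and DMSO (negative). Incubation was 24 h at 37 °C. Inhibition zone was measured in mm as the mean of three determinations.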

Xanthomonas oryzae [2] = test: Antibacterial activity against Xanthomonas oryzae at 30 ug/ml after 24 hrs by agar well diffusion method; conditions: read-out: DIZ
Klebsiella pneumoniae [3] = test: Antibacterial activity against Klebsiella pneumoniae at 30 ug/ml after 24 hrs by agar well diffusion method; conditions: read-out: DIZ; how it was run: as §1
Staphylococcus aureus [4] = test: Antibacterial activity against coagulase-positive Staphylococcus aureus at 30 ug/ml after 24 hrs by agar well diffusion method; conditions: read-out: DIZ; how it was run: as §1
Aspergillus niger [5] = test: Antifungal activity against Aspergillus niger at 30 ug/ml after 72 hrs by agar well diffusion method; conditions: read-out: DIZ
How it was run: (§2)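 Fungal well diffusion. Inocula were subcultured in nutrient broth for one day, then spread on solidified medium. Compounds were made as a 1 mg/mL DMSO stock and diluted to 30 µg/mL final. Each 6 mm well got 0.1 mL. Controls were bavistin (reference) and DMSO (negative). Plates stood for 3 days at room temperature. Inhibition zone was measured in mm as the mean of three determinations.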

Aspergillus flavus [6] = test: Antifungal activity against Aspergillus flavus at 30 ug/ml after 72 hrs by agar well diffusion method; conditions: read-out: DIZ; how it was run: as §2
Fusarium oxysporum [7] = test: Antifungal activity against Fusarium oxysporum at 30 ug/ml after 72 hrs by agar well diffusion method; conditions: read-out: DIZ; how it was run: as §2
Aspergillus niger [8] = test: Antifungal activity against Aspergillus niger after 72 hrs by microdilution method
Aspergillus flavus [9] = test: Antifungal activity against Aspergillus flavus after 72 hrs by microdilution method
Fusarium oxysporum [10] = test: Antifungal activity against Fusarium oxysporum after 72 hrs by microdilution method
Aspergillus niger [11] = test: Ratio of bavistin MIC to compound MIC for Aspergillus niger after 72 hrs by microdilution method
Aspergillus flavus [12] = test: Ratio of bavistin MIC to compound MIC for Aspergillus flavus after 72 hrs by microdilution method
Fusarium oxysporum [13] = test: Ratio of bavistin MIC to compound MIC for Fusarium oxysporum after 72 hrs by microdilution method
Escherichia coli [14] = test: Antibacterial activity against Escherichia coli after 24 hrs by microdilution method
Xanthomonas oryzae [15] = test: Antibacterial activity against Xanthomonas oryzae after 24 hrs by microdilution method
Klebsiella pneumoniae [16] = test: Antibacterial activity against Klebsiella pneumoniae after 24 hrs by microdilution method
Staphylococcus aureus [17] = test: Antibacterial activity against coagulase-positive Staphylococcus aureus after 24 hrs by microdilution method

Row | SMILES | zone of inhibition at 30 µg/mL (Escherichia coli [1]) [mm] | zone of inhibition at 30 µg/mL (Xanthomonas oryzae [2]) [mm] | zone of inhibition at 30 µg/mL (Klebsiella pneumoniae [3]) [mm] | zone of inhibition at 30 µg/mL (Staphylococcus aureus [4]) [mm] | zone of inhibition at 30 µg/mL (Aspergillus niger [5]) [mm] | zone of inhibition at 30 µg/mL (Aspergillus flavus [6]) [mm] | zone of inhibition at 30 µg/mL (Fusarium oxysporum [7]) [mm] | MIC (Aspergillus niger [8]) [µg/mL] | MIC (Aspergillus flavus [9]) [µg/mL] | MIC (Fusarium oxysporum [10]) [µg/mL] | Ratio (Aspergillus niger [11]) | Ratio (Aspergillus flavus [12]) | Ratio (Fusarium oxysporum [13]) | MIC (Escherichia coli [14]) [µg/mL] | MIC (Xanthomonas oryzae [15]) [µg/mL] | MIC (Klebsiella pneumoniae [16]) [µg/mL] | MIC (Staphylococcus aureus [17]) [µg/mL]
1 | CC(C)[C@H](NC(=O)CNC(=O)[C@@H]1CCCN1C(=O)[C@H](Cc1ccccc1)NC(=O)CNC(=O)[C@H](CCC(=O)OC1CCCCC1)NC(=O)CNC(=O)Nc1ccccc1F)C(=O)NCC(=O)N[C@H](C(=O)N1CCC[C@H]1C(=O)NCC(=O)N[C@H](C(=O)NCC(=O)N[C@@H](Cc1ccccc1)C(=O)N1CCC[C@H]1C(=O)NCC(=O)N[C@@H](Cc1ccccc1)C(=O)NCC(=O)N[C@@H](Cc1ccccc1)C(=O)N1CCC[C@H]1C(=O)NCC(=O)N[C@H](C(=O)NCC(=O)N[C@H](C(=O)N1CCC[C@H]1C(=O)NCC(=O)N[C@H](C(=O)NCC(=O)N[C@@H](Cc1ccccc1)C(=O)N1CCC[C@H]1C(=O)N1CCN(c2cccc(Cl)c2Cl)CC1)C(C)C)C(C)C)C(C)C)C(C)C)C(C)C ({NH(2-F-phenyl)-CO}-GE(OcHex)GFPGVGVPGVGFPGFGFPGVGVPGVGFP-{Piperazinyl(4-(2,3-Cl2Ph))}) | 22 | 19 | 21 | 20 | 48 | 42 | 43 | 2 (≈ 0.629 µM) | 1.75 (≈ 0.551 µM) | 2 (≈ 0.629 µM) | 10 | 10 | 10 |  |  |  | 
2 | CC(C)[C@H](NC(=O)CNC(=O)[C@@H]1CCCN1C(=O)[C@H](Cc1ccccc1)NC(=O)CNC(=O)[C@H](CCC(=O)OC1CCCCC1)NC(=O)CNC(=O)Nc1ccccc1F)C(=O)NCC(=O)N[C@H](C(=O)N1CCC[C@H]1C(=O)NCC(=O)N[C@H](C(=O)NCC(=O)N[C@H](C(=O)N1CCC[C@H]1C(=O)NCC(=O)N[C@H](C(=O)NCC(=O)N[C@H](C(=O)N1CCC[C@H]1C(=O)NCC(=O)N[C@@H](Cc1ccccc1)C(=O)NCC(=O)N[C@@H](Cc1ccccc1)C(=O)N1CCC[C@H]1C(=O)NCC(=O)N[C@@H](Cc1ccccc1)C(=O)NCC(=O)N[C@@H](Cc1ccccc1)C(=O)N1CCC[C@H]1C(=O)N1CCC(c2noc3cc(F)ccc23)CC1)C(C)C)C(C)C)C(C)C)C(C)C)C(C)C ({NH(2-F-phenyl)-CO}-GE(OcHex)GFPGVGVPGVGVPGVGVPGFGFPGFGFP-X1) | 24 | 21 | 22 | 22 | 46 | 43 | 44 | 1.25 (≈ 0.395 µM) | 1.25 (≈ 0.395 µM) | 1.5 (≈ 0.474 µM) | 10 | 10 | 10 |  |  |  | 
3 | CC(C)[C@H](NC(=O)CNC(=O)Nc1ccc(Cl)cc1)C(=O)NCC(=O)N[C@H](C(=O)N1CCC[C@H]1C(=O)N1CCC(c2noc3cc(F)ccc23)CC1)C(C)C ({NH(4-Cl-phenyl)-CO}-GVGVP-X1) | 30 | 26 | 29 | 27 | 33 | 29 | 32 | 6.5 (≈ 8.3 µM) | 7.5 (≈ 9.57 µM) | 8.5 (≈ 10.9 µM) |  |  |  | 9.25 (≈ 11.8 µM) | 8.5 (≈ 10.9 µM) | 6.75 (≈ 8.62 µM) | 8.75 (≈ 11.2 µM)
4 | COc1ccc(NC(=S)NCC(=O)N[C@@H](CCC(=O)OC2CCCCC2)C(=O)NCC(=O)N[C@@H](Cc2ccccc2)C(=O)N2CCC[C@H]2C(=O)NCC(=O)N[C@H](C(=O)NCC(=O)N[C@H](C(=O)N2CCC[C@H]2C(=O)NCC(=O)N[C@H](C(=O)NCC(=O)N[C@@H](Cc2ccccc2)C(=O)N2CCC[C@H]2C(=O)NCC(=O)N[C@@H](Cc2ccccc2)C(=O)NCC(=O)N[C@@H](Cc2ccccc2)C(=O)N2CCC[C@H]2C(=O)NCC(=O)N[C@H](C(=O)NCC(=O)N[C@H](C(=O)N2CCC[C@H]2C(=O)NCC(=O)N[C@H](C(=O)NCC(=O)N[C@@H](Cc2ccccc2)C(=O)N2CCC[C@H]2C(=O)N2CCN(c3cccc(Cl)c3Cl)CC2)C(C)C)C(C)C)C(C)C)C(C)C)C(C)C)C(C)C)cc1 ({Thiocarbamoyl(4-MeOPh)}-GE(OcHex)GFPGVGVPGVGFPGFGFPGVGVPGVGFP-{Piperazinyl(4-(2,3-Cl2Ph))}) | 15 | 13 | 15 | 14 | 42 | 37 | 38 | 2.75 (≈ 0.858 µM) | 2.75 (≈ 0.858 µM) | 3.25 (≈ 1.01 µM) | 10 | 10 | 10 |  |  |  | 
5 | O=C(CNC(=S)Nc1ccccc1F)N[C@@H](Cc1ccccc1)C(=O)NCC(=O)N[C@@H](Cc1ccccc1)C(=O)N1CCC[C@H]1C(=O)N1CCC(c2noc3cc(F)ccc23)CC1 ({Thiocarbamoyl(N-2-FPh)}-GFGFP-X1) | 41 | 41 | 37 | 36 | 41 | 36 | 40 | 3 (≈ 3.41 µM) | 4.5 (≈ 5.12 µM) | 4 (≈ 4.55 µM) |  |  |  | 4.75 (≈ 5.4 µM) | 4.75 (≈ 5.4 µM) | 3 (≈ 3.41 µM) | 4 (≈ 4.55 µM)
6 | O=C(CNC(=S)Nc1ccccc1F)NCC(=O)N[C@@H](Cc1ccccc1)C(=O)N1CCC[C@H]1C(=O)N1CCC(c2noc3cc(F)ccc23)CC1 ({Thiocarbamoyl(N-2-FPh)}-GGFP-X1) | 32 | 30 | 28 | 26 | 35 | 30 | 32 | 8.5 (≈ 11.6 µM) | 12.2 (≈ 16.7 µM) | 13.2 (≈ 18.1 µM) |  |  |  | 11.5 (≈ 15.7 µM) | 8.5 (≈ 11.6 µM) | 8.25 (≈ 11.3 µM) | 10.2 (≈ 14 µM)
7 | CC(C)[C@H](NC(=O)CNC(=S)Nc1ccccc1F)C(=O)NCC(=O)N[C@H](C(=O)N1CCC[C@H]1C(=O)N1CCC(c2noc3cc(F)ccc23)CC1)C(C)C ({Thiocarbamoyl(N-2-FPh)}-GVGVP-X1) | 35 | 36 | 35 | 31 | 37 | 33 | 35 | 4.75 (≈ 6.07 µM) | 5.5 (≈ 7.03 µM) | 6.75 (≈ 8.62 µM) |  |  |  | 7.25 (≈ 9.26 µM) | 6.25 (≈ 7.98 µM) | 5 (≈ 6.39 µM) | 6.25 (≈ 7.98 µM)
8 | O=C(CNC(=S)Nc1ccc(Cl)cc1)N[C@@H](Cc1ccccc1)C(=O)NCC(=O)N[C@@H](Cc1ccccc1)C(=O)N1CCC[C@H]1C(=O)N1CCC(c2noc3cc(F)ccc23)CC1 ({Thiocarbamoyl(N-4-ClPh)}-GFGFP-X1) | 35 | 36 | 34 | 32 | 39 | 32 | 36 | 4.5 (≈ 5.03 µM) | 6 (≈ 6.7 µM) | 5.75 (≈ 6.42 µM) |  |  |  | 6 (≈ 6.7 µM) | 6.25 (≈ 6.98 µM) | 4.5 (≈ 5.03 µM) | 5.75 (≈ 6.42 µM)
9 | O=C(CNC(=S)Nc1ccc(Cl)cc1)N[C@@H](Cc1ccccc1)C(=O)NCC(=O)N[C@@H](Cc1ccccc1)C(=O)N1CCC[C@H]1C(=O)N1CCN(c2cccc(Cl)c2Cl)CC1 ({Thiocarbamoyl(N-4-ClPh)}-GFGFP-{Piperazinyl(4-(2,3-Cl2Ph))}) | 32 | 33 | 32 | 30 | 34 | 30 | 31 | 5 (≈ 5.52 µM) | 6.5 (≈ 7.17 µM) | 6.25 (≈ 6.9 µM) |  |  |  | 6.75 (≈ 7.45 µM) | 6.75 (≈ 7.45 µM) | 5 (≈ 5.52 µM) | 6.25 (≈ 6.9 µM)
10 | CC(C)[C@H](NC(=O)CNC(=S)Nc1ccc(Cl)cc1)C(=O)NCC(=O)N[C@H](C(=O)N1CCC[C@H]1C(=O)N1CCC(c2noc3cc(F)ccc23)CC1)C(C)C ({Thiocarbamoyl(N-4-ClPh)}-GVGVP-X1) | 31 | 32 | 30 | 28 | 34 | 30 | 31 | 6 (≈ 7.51 µM) | 6.75 (≈ 8.44 µM) | 8 (≈ 10 µM) |  |  |  | 8.75 (≈ 10.9 µM) | 8 (≈ 10 µM) | 6.5 (≈ 8.13 µM) | 8 (≈ 10 µM)
11 | CC(C)[C@H](NC(=O)CNC(=S)Nc1ccc(Cl)cc1)C(=O)NCC(=O)N[C@H](C(=O)N1CCC[C@H]1C(=O)N1CCN(c2cccc(Cl)c2Cl)CC1)C(C)C ({Thiocarbamoyl(N-4-ClPh)}-GVGVP-{Piperazinyl(4-(2,3-Cl2Ph))}) | 29 | 31 | 24 | 26 | 32 | 24 | 29 | 6.75 (≈ 8.33 µM) | 7.75 (≈ 9.56 µM) | 8.75 (≈ 10.8 µM) |  |  |  | 9.5 (≈ 11.7 µM) | 8.75 (≈ 10.8 µM) | 7 (≈ 8.64 µM) | 9 (≈ 11.1 µM)

Reference: ChEMBL document CHEMBL1932971, “Synthesis of uriedo and thiouriedo derivatives of peptide conjugated heterocycles - A new class of promising antimicrobials” (2012)
